Source: PubChem
A selection: hits, their analogues and other compounds. The true share with any hit is near 1.9%.
Cneo AK release – Cryptococcus neoformans cell lysis inducers, primary screen, AK release luminescence, single concentration; lysis activity, % at 15 µM; AID 651654, 2012; 360,000 compounds, 0.2% hits; C. neoformans lysis, adenylate kinase release luminescence, 4 h; normalised: neutral wells 0, clomiphene wells 100;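 active means mean lysis activity across replicates of at least 80%, whatever share of replicates individually reach that level; inactive means mean lysis activity below 80%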
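Signal: Adenylate kinase release luminescence | Assay system: Log-phase Cryptococcus neoformans yeast cells | Input: Cells at 5 × 10^6 per mL | Buffer or medium: Fresh YPD growth medium | Compound: Single dose | Schedule: Static 4 h at 37 °C with compound, 1 h detection | Controls: Clomiphene | Read-out: Luminescence rise reflecting yeast cell lysis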
RAD52 inh – RAD52 DNA annealing inhibitors, primary screen, biochemical, FRET, single point, set 2; recombinant RAD52 DNA annealing, FRET fluorescence; inhibition, % at 18.7 µM; 360,000 compounds, 0.46% hits; AID 651710, 2012;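 active means every replicate showing at least 50% inhibition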
Target sequence (P43351 whole entry, looked up): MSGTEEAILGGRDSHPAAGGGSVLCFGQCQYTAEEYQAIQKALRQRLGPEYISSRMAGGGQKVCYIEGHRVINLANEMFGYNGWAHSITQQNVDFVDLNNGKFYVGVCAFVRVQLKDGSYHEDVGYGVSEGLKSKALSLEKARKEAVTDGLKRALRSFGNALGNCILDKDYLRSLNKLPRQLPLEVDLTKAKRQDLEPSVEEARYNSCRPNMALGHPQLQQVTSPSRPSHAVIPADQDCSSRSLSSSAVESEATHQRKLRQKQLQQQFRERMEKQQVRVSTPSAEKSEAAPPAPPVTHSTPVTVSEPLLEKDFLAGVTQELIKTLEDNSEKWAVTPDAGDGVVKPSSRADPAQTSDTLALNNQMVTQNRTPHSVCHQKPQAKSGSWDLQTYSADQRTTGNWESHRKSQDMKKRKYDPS
PglD DTNB – C. jejuni PglD acetyltransferase inhibitors, primary screen, biochemical, DTNB colorimetric, single point | 360,000 compounds, 0.098% hits | purified PglD enzyme, DTNB colorimetric CoA detection | UDP-N-acetylbacillosamine N-acetyltransferase PglD (Campylobacter jejuni) | inhibition, % at 12.5 µM | AID 602405, 2012; in the data active means inhibition above about 16%, passing the limit was not always enough
RAD54 branch – inhibitors of human RAD54 branch migration, primary screen, biochemical, fluorescence, single point. RAD54 Holliday junction branch migration, FAM/BHQ fluorescence. AID 602329, 2012. inhibition, % at 10.4 µM. 360,000 compounds, 0.14% hits. DNA repair and recombination protein RAD54-like (Homo sapiens), Q92698;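 active means mean normalized replicate activity at least 40 and at least half of replicates scoring 40 or more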;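 further: inhibitors cause a drop in the FAM fluorescence signal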
rRNA inh HTS – reduced GFP signal of wild-type E. coli, primary screen, bacterial rRNA inhibitor project, GFP/RFP fluorescence, OD600, single point; E. coli WT GFP vs humanized-ribosome RFP mutants, 24 h; hits give low values; DMSO median 0, no signal -100; GFP signal change (wild-type ribosome), % (concentration not given with the values); 350,000 compounds, 1.6% hits;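 active means significant combined selectivity score with lowered wild-type GFP, culture density cut under 30%, mutant RFP and density less affected; inactive means any of these conditions unmet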
Hits are given with their value; . = inactive; / = no result given; ! = not confirmed by another sample.

SMILES	Cneo AK release	RAD52 inh	PglD DTNB	RAD54 branch	rRNA inh HTS
Cc1cccc(-c2nc(NCCN(C)C)c3ccccc3n2)c1	.	.	.	.	/
Cc1[nH]c2ccccc2c1CCNC(=O)c1c(N)no[n+]1[O-]	/	.	/	/	-21
CO[C@@H]1CN(C)C(=O)c2cc(NS(=O)(=O)c3ccccc3)ccc2OC[C@H](C)N(Cc2ccccn2)C[C@@H]1C	.	.	.	.	.
O=C(NC1CCCCC1)N1CC(=O)N2[C@@H](CO)[C@@H](c3ccc(-c4cccnc4)cc3)[C@@H]2C1	/	61	/	/	.
Cn1c(N2CCN(C(=O)Nc3ccc(F)cc3)CC2)nc2ccccc21	.	/	.	.	/
c1ccc2c(-c3csc(-c4ccncc4)n3)c[nH]c2c1	.	.	.	.	-27
C[C@H](CO)N1C[C@H](C)[C@H](CN(C)S(=O)(=O)c2ccc(F)cc2)Oc2ccc(NS(=O)(=O)c3ccc(Cl)cc3)cc2C1=O	101.8	.	.	.	.
CC(=O)N1C[C@@H]2C(c3ccccc3)[C@H](C1)N2CC(F)(F)F (some centres not stated)	/	/	/	/	.
COc1cc(SC)ccc1C(=O)Nc1ccc2c(c1)OCCO2	.	.	.	.	-25
Cc1noc(C)c1NC(=O)N(C)C[C@H]1Oc2ccc(N(C)C)cc2C(=O)N([C@H](C)CO)C[C@@H]1C	101.7	.	.	.	.
C(=N\n1cnnc1)/c1ccc(N2CCOCC2)cc1	.	/	.	.	/
CC(=O)Nc1ccc(/C=C(\C#N)C(=O)NC2CCCCC2)cc1	/	.	/	/	-26.2
COc1ccc(CC(=O)N2CCc3ccccc3C2)cc1	.	.	.	.	.
CCOC(=O)c1cc(-c2ccc3c(c2)OCCO3)n[nH]1	/	.	/	/	-32.3
COc1cc(C(=O)NC(=S)Nc2ccccc2N2CCOCC2)cc(OC)c1OC	80.3	.	.	.	.
Cc1ccc(NC(=O)c2ccc([N+](=O)[O-])o2)cc1S(=O)(=O)N1CCOCC1	/	.	/	/	-23.4
C[C@@H]1CN([C@H](C)CO)C(=O)c2cc(NS(=O)(=O)c3ccc(Cl)cc3)ccc2O[C@H]1CN(C)S(=O)(=O)c1ccc(F)cc1	100.5	.	.	.	.
CC(=O)Nc1ccc(NC(=O)C(C)OC(=O)C23CC4CC(CC(Cl)(C4)C2)C3)cc1 (configuration not stated)	.	.	.	.	-25.9
CCC(=O)NC(=S)Nc1ccc(N2CCOCC2)cc1	/	.	/	/	.
Cc1c(/C=N/NC(N)=O)c2ccccn2c1C(=O)c1ccc(F)cc1	/	.	/	/	.
O=C(COc1ccc(Cl)cc1Cl)N/N=C/c1ccc[nH]1	.	.	.	.	-22
CC(C)NC(=O)N1CC(=O)N2[C@H](CO)[C@@H](c3ccc(/C=C/c4ccccc4)cc3)[C@@H]2C1	/	.	/	/	.
O=C(CC1SC(=O)N(Cc2ccccc2)C1=O)Nc1nccs1 (configuration not stated)	.	.	.	.	.
C/C(=N/NC(=O)c1ccc(-c2ccccc2)cc1)c1cccc(O)c1	.	.	.	.	-26
C[C@@H]1CN([C@H](C)CO)S(=O)(=O)c2ccc(-c3ccncc3)cc2O[C@@H]1CN(C)C	.	.	.	.	.
SMILES	Cneo AK release	RAD52 inh	PglD DTNB	RAD54 branch	rRNA inh HTS
CCCN1[C@H](C(=O)NCC)[C@@H](CO)[C@@H]2Cn3c(ccc(-c4ccc(C(=O)N(C)C)cc4)c3=O)[C@@H]21	.	.	.	.	.
Cc1onc(-c2c(Cl)cccc2Cl)c1C(=O)Nc1ccc2c(c1)OCO2	.	.	.	.	-22
COc1ccc2cc1Oc1ccc(cc1)C[C@H]1c3c(cc(OC)c4c3Oc3c(ccc5c3[C@H](C2)N(C)CC5)O4)CCN1C	.	/	.	74.4	/
Cc1noc(C)c1NC(=O)Nc1ccc2c(c1)C(=O)N([C@H](C)CO)C[C@H](C)[C@H](CN(C)CC1CC1)O2	.	.	.	.	.
O=C(C[N+]1(CC#Cc2ccccc2)CCOCC1)c1ccc(Cl)cc1	/	.	/	/	-24
Cc1cc(C)cc(NC(=O)c2cc(C)n(Cc3cccs3)c2C)c1	.	.	.	.	.
COc1ccc(C(=O)NCC(c2ccco2)N2CCc3ccccc3C2)c(OC)c1 (configuration not stated)	.	.	.	.	.
CC(=O)/C(=N/Nc1ccccc1[N+](=O)[O-])N1CCCc2ccccc21	.	.	.	.	-28
COc1ccccc1N1CCN(C(=O)c2ccc3noc(-c4ccccc4)c3c2)CC1	.	.	.	.	-13.5
COc1ccc(C(=O)NC(=S)NNC(=O)c2c(-c3ccccc3)noc2C)cc1OC	.	.	.	.	.
O=C(C[C@H]1CC[C@H](NS(=O)(=O)c2cccc(F)c2)[C@@H](CO)O1)N1CCCCC1	.	.	.	.	.
CCOC(=O)N1CCC(NC(=O)c2cc3c(-c4cccc(OC)c4)nn(C)c3s2)CC1	.	/	.	.	/
C[C@@H]1CCCCO[C@H](CN(C)C)[C@@H](C)CN([C@@H](C)CO)C(=O)c2cc(NC(=O)NC3CCCCC3)ccc2O1	/	/	/	/	.
Clc1ccc2c(N/N=C/c3cccnc3)ccnc2c1	.	.	.	70.9	.
CCOC(=O)N1CCC(N(CCOC)C(=O)Nc2ccc(Cl)cc2)CC1	.	.	.	.	-16
COc1ccc(CN(C)C[C@H]2Oc3ccc(NC(=O)Nc4ccc(C(F)(F)F)cc4)cc3C(=O)N([C@@H](C)CO)C[C@H]2C)cc1	.	.	.	.	.
COc1ccc(N2CCN(CCS(=O)(=O)c3cc(Cl)ccc3Cl)CC2)cc1	.	.	.	.	-22
CN(C)CCNc1cccc2sc3ccc(O)cc3c(=O)c12	/	.	/	/	.
CCCN(C)C[C@@H]1Oc2cc(C#Cc3cccnc3)ccc2S(=O)(=O)N([C@@H](C)CO)C[C@@H]1C	.	.	.	.	.
